According to ChEMBL document CHEMBL2440074, “An epoxyisoprostane is a major regulator of endothelial cell function” (J Med Chem, 2013):
Activity calls are given as the source filed them. No cut-off for these calls is given here.

Tests used:
Assay type in all cases: functional
Homo sapiens [1] = organism: Homo sapiens; assay: Induction of HO-1 expression in HAEC at 3 uM after 4 hrs by qPCR analysis
How it was run: (§1)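 Cultured HAECs, switched overnight to M199/10% FBS, exposed for 4 h to 3 μM lipid in M199 with 1% FBS, duplicate/replicate wells. Cells scraped, mRNA quantified by qPCR with GAPDH normalization; fold change of treated over untreated cells.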

Homo sapiens [2] = organism: Homo sapiens; assay: Induction of HSP1A1 expression in HAEC at 3 uM after 4 hrs by qPCR analysis
Homo sapiens [3] = organism: Homo sapiens; assay: Induction of ATF-3 expression in HAEC at 3 uM after 4 hrs by qPCR analysis; how it was run: as §1
Homo sapiens [4] = organism: Homo sapiens; assay: Induction of IL-8 expression in HAEC at 3 uM after 4 hrs by qPCR analysis; how it was run: as §1
Homo sapiens [5] = organism: Homo sapiens; assay: Induction of MCP1 expression in HAEC at 3 uM after 4 hrs by qPCR analysis; how it was run: as §1
Homo sapiens [6] = organism: Homo sapiens; assay: Induction of VCAM-1 expression in HAEC at 6 uM after 4 hrs by microarray assay relative to control
How it was run: (§2)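 Microarray on RNA from duplicate HAEC wells given 3 μM EI4 or 6 μM PEIPC in M199 with 1% FBS for 4 h, or left untreated. Probes with detection p < 0.001 retained. Fold change is mean treated probe level over mean control probe level. Genes counted as regulated at ≥1.2-fold.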

Homo sapiens [7] = organism: Homo sapiens; assay: Induction of IL-8 expression in HAEC at 6 uM after 4 hrs by microarray assay relative to control; how it was run: as §2
Homo sapiens [8] = organism: Homo sapiens; assay: Induction of MCP1 expression in HAEC at 6 uM after 4 hrs by microarray assay relative to control; how it was run: as §2
Homo sapiens [9] = organism: Homo sapiens; assay: Induction of NfKB1A expression in HAEC at 6 uM after 4 hrs by microarray assay relative to control; how it was run: as §2
Homo sapiens [10] = organism: Homo sapiens; assay: Induction of IL-6 expression in HAEC at 6 uM after 4 hrs by microarray assay relative to control; how it was run: as §2
Homo sapiens [11] = organism: Homo sapiens; assay: Induction of E-selectin expression in HAEC at 6 uM after 4 hrs by qPCR analysis relative to control
Homo sapiens [12] = organism: Homo sapiens; assay: Induction of RelB expression in HAEC at 6 uM after 4 hrs by microarray assay relative to control; how it was run: as §2
Homo sapiens [13] = organism: Homo sapiens; assay: Induction of CXCL1 expression in HAEC at 6 uM after 4 hrs by microarray assay relative to control; how it was run: as §2
Homo sapiens [14] = organism: Homo sapiens; assay: Induction of ICAM-1 expression in HAEC at 6 uM after 4 hrs by microarray assay relative to control; how it was run: as §2
Homo sapiens [15] = organism: Homo sapiens; assay: Induction of CXCL6 expression in HAEC at 6 uM after 4 hrs by microarray assay relative to control; how it was run: as §2
Homo sapiens [16] = organism: Homo sapiens; assay: Inhibition of IL-1beta-induced MCP-1 mRNA expression in HAEC at 3 uM treated 1 hr before IL-1beta stimulation measured after 4 hrs by qPCR analysis
How it was run: (§3)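 RNA measured by qPCR. HAECs preincubated 1 h with 3 μM EI4, then exposed 4 h to 20 ng/mL IL-1β with EI still present. Value reported as percent reduction of the IL-1β-induced fold change.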

Homo sapiens [17] = organism: Homo sapiens; assay: Induction of RelB expression in HAEC at 3 uM after 4 hrs by microarray assay relative to control; how it was run: as §2
Homo sapiens [18] = organism: Homo sapiens; assay: Induction of CXCL1 expression in HAEC at 3 uM after 4 hrs by microarray assay relative to control; how it was run: as §2
Homo sapiens [19] = organism: Homo sapiens; assay: Induction of MCP1 expression in HAEC at 3 uM after 4 hrs by microarray assay relative to control; how it was run: as §2
[20] = Decrease of MCP-1 protein expression in HAEC at 6 uM after 4 hrs by ELISA; conditions: Homo sapiens
How it was run: (§4)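 HAECs kept overnight in M199 with 10% FBS, then left untreated or given increasing EI concentrations for 4 h in M199 with 1% FBS, triplicate wells. IL-8 and MCP-1 in the collected medium quantified by ELISA. Significance versus untreated control by Student t test.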

Homo sapiens [21] = organism: Homo sapiens; assay: Induction of IL-6 expression in HAEC at 3 uM after 4 hrs by microarray assay relative to control; how it was run: as §2
Homo sapiens [22] = organism: Homo sapiens; assay: Inhibition of IL-1beta-induced E-selectin mRNA expression in HAEC at 3 uM treated 1 hr before IL-1beta stimulation measured after 4 hrs by qPCR analysis; how it was run: as §3
Homo sapiens [23] = organism: Homo sapiens; assay: Inhibition of IL-1beta-induced VCAM-1 mRNA expression in HAEC at 3 uM treated 1 hr before IL-1beta stimulation measured after 4 hrs by qPCR analysis; how it was run: as §3
Homo sapiens [24] = organism: Homo sapiens; assay: Induction of IL-8 protein expression in HAEC at 0.75 to 1.5 uM after 4 hrs by ELISA; how it was run: as §4
Homo sapiens [25] = organism: Homo sapiens; assay: Induction of IL-8 expression in HAEC at 3 uM after 4 hrs by microarray assay relative to control; how it was run: as §2
Homo sapiens [26] = organism: Homo sapiens; assay: Inhibition of IL-1beta-induced ICAM-1 mRNA expression in HAEC at 3 uM treated 1 hr before IL-1beta stimulation measured after 4 hrs by qPCR analysis; how it was run: as §3
Homo sapiens [27] = organism: Homo sapiens; assay: Inhibition of IL-1beta-induced CXCL1 mRNA expression in HAEC at 3 uM treated 1 hr before IL-1beta stimulation measured after 4 hrs by qPCR analysis; how it was run: as §3
Homo sapiens [28] = organism: Homo sapiens; assay: Inhibition of IL-1beta-induced MCP-1 protein expression in HAEC at 3 uM treated 1 hr before IL-1beta stimulation measured after 4 hrs by ELISA
How it was run: (§5)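 HAECs preincubated 1 h with 3 μM EI4, then given 20 ng/mL IL-1β plus EI for 4 h. MCP-1 in the medium measured by ELISA and compared with IL-1β alone; significance by p value.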

Homo sapiens [29] = organism: Homo sapiens; assay: Induction of ICAM-1 expression in HAEC at 3 uM after 4 hrs by microarray assay relative to control; how it was run: as §2
Homo sapiens [30] = organism: Homo sapiens; assay: Inhibition of IL-1beta-induced MCP-1 protein expression in HAEC at 3 uM co-treated with IL-1beta measured after 4 hrs by ELISA; how it was run: as §5
Homo sapiens [31] = organism: Homo sapiens; assay: Induction of E-selectin expression in HAEC at 3 uM after 4 hrs by microarray assay relative to control; how it was run: as §2
[32] = Decrease of IL-8 protein expression in HAEC at 6 uM after 4 hrs by ELISA; conditions: Homo sapiens; how it was run: as §4
Homo sapiens [33] = organism: Homo sapiens; assay: Inhibition of IL-1beta-induced CXCL6 mRNA expression in HAEC at 3 uM treated 1 hr before IL-1beta stimulation measured after 4 hrs by qPCR analysis; how it was run: as §3
Homo sapiens [34] = organism: Homo sapiens; assay: Inhibition of IL-1beta-induced IL-6 mRNA expression in HAEC at 3 uM treated 1 hr before IL-1beta stimulation measured after 4 hrs by qPCR analysis; how it was run: as §3
Homo sapiens [35] = organism: Homo sapiens; assay: Induction of VCAM-1 expression in HAEC at 3 uM after 4 hrs by microarray assay relative to control; how it was run: as §2
Homo sapiens [36] = organism: Homo sapiens; assay: Induction of NfKB1A expression in HAEC at 3 uM after 4 hrs by microarray assay relative to control; how it was run: as §2
Homo sapiens [37] = organism: Homo sapiens; assay: Induction of CXCL6 expression in HAEC at 3 uM after 4 hrs by microarray assay relative to control; how it was run: as §2

CCCCC/C=C\C[C@H]1/C(=C\[C@@H]2O[C@H]2CCCC(=O)O)C(=O)C[C@H]1O
Activity (Homo sapiens [1]): Active
Activity (Homo sapiens [2]): Active
Activity (Homo sapiens [3]): Active
Activity (Homo sapiens [4]): Active

CCCCC/C=C\CC1/C(=C\C2OC2CCCC(=O)OC(COC(=O)CCCCCCCCCCCCCCC)COP(=O)([O-])OCC[N+](C)(C)C)C(=O)CC1O (stereo not drawn)
Activity (Homo sapiens [1]): Active
Activity (Homo sapiens [5]): Active
fold change (FC) (Homo sapiens [6]): 1.2
fold change (FC) (Homo sapiens [7]): 17
fold change (FC) (Homo sapiens [8]): 13
Activity (Homo sapiens [3]): Active
fold change (FC) (Homo sapiens [9]): 4
fold change (FC) (Homo sapiens [10]): 2.2
fold change (FC) (Homo sapiens [11]): 2.38
fold change (FC) (Homo sapiens [12]): 4.2
fold change (FC) (Homo sapiens [13]): 4.8
fold change (FC) (Homo sapiens [14]): 2.3
fold change (FC) (Homo sapiens [15]): 1.4

CCCCC/C=C\C[C@@H]1/C(=C\C2O[C@@H]2CCCC(=O)O)C(=O)CC1O (single isomer, unassigned)
Activity (Homo sapiens [1]): Active
Activity (Homo sapiens [2]): Active
Activity (Homo sapiens [3]): Active
Activity (Homo sapiens [4]): Active

CCCCC/C=C\C[C@@H]1/C(=C\[C@H]2O[C@@H]2CCCC(=O)O)C(=O)C[C@H]1O
Activity (Homo sapiens [1]): Active
inhibition (Homo sapiens [16]): 79.6%
fold change (FC) (Homo sapiens [17]): 0.8
fold change (FC) (Homo sapiens [18]): 1.3
Activity (Homo sapiens [5]): Active
fold change (FC) (Homo sapiens [19]): 0.2
Activity [20]: Active
Activity (Homo sapiens [2]): Active
fold change (FC) (Homo sapiens [21]): 0.6
inhibition (Homo sapiens [22]): 69.5%
inhibition (Homo sapiens [23]): 92.1%
Activity (Homo sapiens [24]): Active
fold change (FC) (Homo sapiens [25]): 3
inhibition (Homo sapiens [26]): 52.3%
inhibition (Homo sapiens [27]): 53.4%
inhibition (Homo sapiens [28]): Active
fold change (FC) (Homo sapiens [29]): 0.75
Activity (Homo sapiens [3]): Active
inhibition (Homo sapiens [30]): Active
fold change (FC) (Homo sapiens [31]): 0.21
Activity [32]: Active
Activity (Homo sapiens [4]): Active
inhibition (Homo sapiens [33]): 87.6%
inhibition (Homo sapiens [34]): 76%
fold change (FC) (Homo sapiens [35]): 0.27
fold change (FC) (Homo sapiens [36]): 0.79
fold change (FC) (Homo sapiens [37]): 0.59

CCCCC/C=C\C[C@H]1/C(=C\[C@@H]2O[C@H]2CCCC(=O)O)C(=O)C[C@@H]1O
Activity (Homo sapiens [1]): Active
Activity (Homo sapiens [5]): Active
Activity (Homo sapiens [2]): Active
Activity (Homo sapiens [3]): Active
Activity (Homo sapiens [4]): Active
